The nature of data set [1]: Oral Bioavailability was measured as Maximal observed concentration (Cmax) value at dose 125 mg/kg; b denotes No compound detectable in blood above the detection limit of 0.1 uM. Also noted: dose 125 mg/kg, route oral. It counts as ADME, organism-based. The following applies: in vivo. The method, boiled down: (§1)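 Female Balb/c mice, fasted 24 h before and during the study, water ad libitum. Dosed by oral gavage at 125 mg/kg in a liquid formulation. Heparinized whole blood sampled at various times, methanol-extracted, cleaned on sulfobenzyl SPE, then RP-C18 HPLC with UV at 200 nm against an internal standard. Cmax taken as observed; AUC calculated. Detection limit 0.1 µM.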

Data set [2] is described as follows: Oral Bioavailability was measured as area-under-curve(AUC) value at dose 125 mg/kg; b denotes No compound detectable in blood above the detection limit of 0.1 uM. It counts as ADME, organism-based. Particulars: in vivo. The method, boiled down:
as §1

Data set [3] in a line: Solubility (phosphate-buffered saline, pH =7.4). The format is physicochemical. The following applies: read-out: S. In outline: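 About 1 mg of lyophilized amorphous inhibitor in 1 mL PBS (pH 7.4), vortexed 1 min and sonicated 30 min at 37 °C. Filtered, then centrifuged at 100 000 rpm for 30 min. Supernatant run on RP-C18 HPLC (10 mM NH4OAc/CH3CN 50/50, UV 210 nm) and quantified by external standard. Minimum detectable 0.1 µg/mL.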

In data set [4] the test system is Human immunodeficiency virus 1. Description: Antiviral activity against HIV-1, IIIB, in MT-4 Cells. It counts as functional, organism-based. The following applies: Human immunodeficiency virus 1, MT4. In outline:
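HIV-1 strain IIIB-induced cytopathic effect in HTLV-I-transformed MT4 cells. Virus adsorbed to cells at 1 × 10⁶ cells/mL, 37 °C, 1 h. Compounds added postadsorption, final 1 × 10⁵ cells/mL. Inoculum set to kill 90% of cells in 5 days. Mock-infected and compound-only controls run. DMSO ≤0.3%, medium with 10% FBS. Viability read by MTT after 5 days. Mean of repeat determinations.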

Data set [5] addresses T1, Human immunodeficiency virus type 1 protease (Human immunodeficiency virus 1, UniProt Q72874). Put plainly: Binding affinity against HIV-1 protease. The method, boiled down:
(§2)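 Recombinant HIV-1 PR expressed in E. coli JM105 and purified to homogeneity. Enzyme incubated at 37 °C in 0.1 M MES, 0.37 M NaCl, 4 mM EDTA, pH 6.25, with 280 µM chromogenic nonapeptide substrate (pNph). Initial rates taken from the absorbance decrease at 298 nm. IC50 fitted, then Ki = (IC50 − Et/2)/(1 + S/Km). Mean of two determinations; DMSO ≤5%.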

Data set [6] can be described thus: Oral Bioavailability was measured as area-under-curve(AUC) value at dose 125 mg/kg; b = No compound detectable in blood above the detection limit of 0.1 uM. It counts as ADME, organism-based. The following applies: in vivo. The method, boiled down:
as §1

Data set [7] is described as follows: Oral Bioavailability was measured as Maximal observed concentration (Cmax) value at dose 125 mg/kg; b = No compound detectable in blood above the detection limit of 0.1 uM. It counts as ADME, organism-based. The arrangement: dose 125 mg/kg, route oral. The following applies: in vivo. In outline: as §1
The nature of data set [8]: Oral Bioavailability was measured as area-under-curve(AUC) value at dose 125 mg/kg;b = No compound detectable in blood above the detection limit of 0.1 uM. Particulars: in vivo. It counts as ADME, organism-based. The method, boiled down:
as §1

The nature of data set [9]: Oral Bioavailability was measured as Maximal observed concentration (Cmax) value at dose 125 mg/kg;b = No compound detectable in blood above the detection limit of 0.1 uM. The format is ADME, organism-based. The arrangement: dose 125 mg/kg, route oral. The following applies: in vivo. In outline:
as §1

A further data set concerns MT4. Description: Antiviral Activity against HIV-1, IIIB, in MT-4 Cells; d indicates no activity at 3 uM. The format is functional, cell-based, Homo sapiens. The method, boiled down:
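MT4 cells infected with HIV-1 IIIB; virus adsorbed at 1 × 10⁶ cells/mL, 37 °C, 1 h, then plated at 1 × 10⁵ cells/mL with compound added postadsorption. Inoculum set to kill 90% of cells in 5 days. Incubated 5 days; viability of infected and mock-infected cells by MTT, read spectrophotometrically. Medium with 10% FBS; DMSO ≤0.3%. Values given as mean ± SD, n in parentheses.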

Data set [10] concerns the target T1, Human immunodeficiency virus type 1 protease. Put plainly: Binding affinity against HIV-1 protease (HIV-1 PR); d indicates no activity at 3 uM. The method, boiled down:
as §2

The structures appear in SMILES notation. pIC50, pKi: −log10 of the molar value. ≈ marks a conversion by molar mass, not a printed value. A value given as a limit tells only on which side of the number the result lay.

As for `CC(C)(C)[C@H](NC(=O)OCc1ccccc1)C(=O)N[C@@H](Cc1ccccc1)[C@@H](O)[C@@H](NCc1ccc(CNC(=O)CCc2nc3ccccc3[nH]2)cc1)C(=O)N[C@@H]1c2ccccc2C[C@H]1O`, the Cmax result in data set [1] is reported as “No compound detectable”. In [2], the AUC result was “No compound detectable”. The solubility in data set [3] was under 1 µM. The compound further showed a negative logarithm of the IC50 (pIC50) in data set [4] of 6.79. Besides, the negative-log Ki (pKi) in [5] was 8.39.

For `CC(C)(C)[C@H](NC(=O)OCc1ccccc1)C(=O)N[C@@H](Cc1ccccc1)[C@@H](O)[C@@H](NCc1ccc(OCCN2CCOCC2)cc1)C(=O)N[C@H]1c2ccccc2C[C@H]1O`, in [6], the AUC entry is on record as “No compound detectable”. Further, in [7], the Cmax result was “No compound detectable”. In addition, the solubility in data set [3] was found to be 14.5 µM (≈ 11.9 µg/mL). For the same compound, in [4], the pIC50 is 7.33. This compound had a negative-log Ki (pKi) in data set [5] of 8.02.

`CC(=O)NCc1ccc(CN[C@@H](C(=O)N[C@H]2c3ccccc3C[C@H]2O)[C@H](O)[C@H](Cc2ccccc2)NC(=O)[C@@H](NC(=O)OCc2ccccc2)C(C)(C)C)cc1`: the AUC result in data set [6] is listed as “No compound detectable”. The Cmax result in [7] is listed as “No compound detectable”. Also, in data set [3], the solubility was 25.3 µM (≈ 19.3 µg/mL). For the same compound, the pIC50 in data set [4] is 7.00. In data set [5], the negative logarithm of the Ki (pKi) was 8.24.

Regarding `CC(C)(C)[C@H](NC(=O)OCc1ccccc1)C(=O)N[C@@H](Cc1ccccc1)[C@@H](O)[C@@H](NCc1ccc(CNC(=O)Nc2ccccc2)cc1)C(=O)N[C@H]1c2ccccc2C[C@H]1O`, the AUC entry in data set [8] was “No compound detectable”. Moreover, the Cmax result in [7] was “No compound detectable”. The solubility in data set [3] is under 1 µM. Also, in data set [4], the pIC50 was 6.76. The negative logarithm of the Ki (pKi) in data set [5] is 8.48.

In the case of `COc1ccc(CN[C@@H](C(=O)NC2c3ccccc3C[C@H]2O)[C@H](O)[C@H](Cc2ccccc2)NC(=O)[C@@H](NC(=O)/C=C/c2ccc(OC)c(O)c2)C(C)(C)C)cc1` (stereo not given in full), the Cmax result in [9] was “No compound detectable”. Also, the AUC result in [8] was “No compound detectable”. The same compound showed a negative logarithm of the IC50 (pIC50) in data set [4] of 6.90. In data set [5], this compound showed a pKi of 8.24.

Turning to `COc1ccc(CN[C@@H](C(=O)N[C@H](CO)c2ccccc2)[C@H](O)[C@H](Cc2ccccc2)NC(=O)OC(C)(C)C)cc1`, the IC50 entry in the data set on MT4 is on record as “No activity”. The Ki entry in data set [10] is “No activity”.

For `CC(C)(C)[C@H](NC(=O)OCc1ccccc1)C(=O)N[C@@H](Cc1ccccc1)[C@@H](O)[C@@H](NCc1ccc(CNC(=O)OCc2ccccc2)cc1)C(=O)N[C@H]1c2ccccc2C[C@H]1O`, the Cmax result in data set [9] is listed as “No compound detectable”. In addition, in data set [6], the AUC entry is “No compound detectable”. The solubility in [3] was under 1 µM. The pIC50 in data set [4] is 6.85.

With `COc1ccc(CN[C@@H](C(=O)N[C@H]2c3ccccc3C[C@H]2O)[C@H](O)[C@H](Cc2ccccc2)NC(=O)[C@@H](NC(=O)CCc2nc3ccccc3[nH]2)C(C)(C)C)cc1`, the AUC entry in [6] was “No compound detectable”. The Cmax result in [7] is given as “No compound detectable”. Moreover, in data set [3], the solubility is 12.2 µM (≈ 9.28 µg/mL). The same compound had a negative-log IC50 (pIC50) in data set [4] of 7.01. Besides, the negative-log Ki (pKi) in data set [5] is 8.03.

By pIC50 is commonly meant the negative decadic logarithm of the IC50, by convention in mol/L. A lower pIC50 goes with a high IC50. For orientation: pKi means the Ki on a negative log10 scale, so that one unit is a factor of ten. High values mean a low Ki, low ones a high Ki.

Source of the values: ChEMBL document CHEMBL1129316, “Inhibitors of human immunodeficiency virus type 1 protease containing 2-aminobenzyl-substituted 4-amino-3-hydroxy-5-phenylpentanoic acid: synthesis, activity, and oral bioavailability” (J Med Chem, 1996).
